# Screening data: PubChem BioAssay, The Scripps Research Institute Molecular Screening Center
# LYPLA2 inh – LYPLA2 (human) inhibition in PME1 counter-screen. 0.38% of 320,000 active. recombinant LYPLA2, FP-Rh probe fluorescence polarization. inhibition, % at 5.9 µM. O95372. AID 2177;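 active = inhibition above the screen-wide mean plus 3 SD, limit set per campaign, cut at about 26% in these data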;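 also: 0% = LYPLA2 with DMSO and 100% = wells lacking LYPLA2 enzyme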
# LYPLA1 inh – counter-screen for PME1 inhibitors: inhibitors of human LYPLA1; recombinant LYPLA1, FP-Rh probe fluorescence polarization; inhibition, % at 5.9 µM; 0.16% of 320,000 active;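 active = inhibition above the mean of all tested compounds plus 3 SD, set per campaign, cut at about 14% in these data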;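 also: inhibitors block serine hydrolase probe labeling of LYPLA1 so polarization falls; 0% = enzyme with DMSO and 100% = wells lacking LYPLA1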
# RBBP9 inhibitor – human RBBP9 hydrolase inhibition; O75884; recombinant RBBP9, FP-Rh probe fluorescence polarization; inhibition, % at 7.94 µM; 0.2% of 220,000 active;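 active = inhibition above the campaign mean of all tested compounds plus 3 SD, cut at about 14% in these data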;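 also: plate controls were DMSO wells with RBBP9 for no effect and wells lacking RBBP9 protein for full effect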
#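 System: RBBP9 protein / Buffer or medium: Tris/NaCl buffer pH 8.0 with 0.1% Pluronic / Probe or stimulus: Serine-hydrolase probe FP-Rh, 375 nM pre-mixing / Dosing: 7.94 µM single dose, 0.794% DMSO / Times: enzyme-compound preincubation 30 min, then probe labeling 45 min, 25 °C / Technique: fluorescence polarization (mP), excitation 525 nm, emission 598 nm / Replication: singlicate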
# PME-1 inh – blocks human protein phosphatase methylesterase 1; Q9Y570; recombinant PME-1, FP-Rh probe fluorescence polarization; inhibition, % at 5.9 µM; 0.53% of 320,000 active; AID 2130;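 active = inhibition above the campaign mean of all compounds plus 3 SD, cut at about 26% in these data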;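 also: competitive labeling of PME-1 active site by serine hydrolase directed probe; 0% = PME-1 with DMSO and 100% = wells lacking PME-1 enzyme; inhibitors block probe labeling so polarization falls and inhibition rises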
# Target sequence (Q9Y570 whole entry, looked up): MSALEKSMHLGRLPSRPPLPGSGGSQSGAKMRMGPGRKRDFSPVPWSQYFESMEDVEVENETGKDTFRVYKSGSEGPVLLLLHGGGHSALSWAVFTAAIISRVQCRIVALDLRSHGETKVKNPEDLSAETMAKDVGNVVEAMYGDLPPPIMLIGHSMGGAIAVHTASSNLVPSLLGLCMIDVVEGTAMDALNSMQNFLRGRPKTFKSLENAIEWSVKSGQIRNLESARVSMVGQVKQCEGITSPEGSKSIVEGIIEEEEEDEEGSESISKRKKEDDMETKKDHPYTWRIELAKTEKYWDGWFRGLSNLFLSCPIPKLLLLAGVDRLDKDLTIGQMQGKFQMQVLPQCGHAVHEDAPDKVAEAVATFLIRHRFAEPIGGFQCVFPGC
# Fam108B inh – Fam108B inhibition, counter-screen for RBBP9 inhibitors; recombinant Fam108B, FP-Rh probe fluorescence polarization; inhibition, % at 9.51 µM; 0.33% of 300,000 active; AID 1947;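 active = inhibition above the screen mean inhibition plus 3 SD, computed separately per campaign, cut at about 18% in these data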;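 also: inhibitors lower polarization as less probe binds the enzyme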
# LYPLA2 conf – counter-screen for PME1 inhibitors: confirmation of human LYPLA2 inhibitors | inhibition, % at 5.9 µM | 72% of 1,100 active | recombinant LYPLA2, FP-Rh probe fluorescence polarization | shares compounds with LYPLA2 inh;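 active = mean inhibition across replicates above the hit cutoff set in the primary screen, cut at about 26% in these data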;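 also: blocked labeling of the enzyme by serine hydrolase FP-Rh probe lowers polarization; 0% = enzyme with DMSO and 100% = wells lacking LYPLA2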
# LYPLA2 ABPP – inhibitors of human LYPLA2 | shares compounds with LYPLA2 inh | rhLYPLA2 in mouse brain proteome, gel ABPP FP-Rh | inhibition, % at 20 µM | 30% of 150 active;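 active = inhibition of LYPLA2 enzyme probe labeling above about 50%, limit read from the data; inactive = inhibition below that limit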;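 also: loss of FP-Rh probe labeling of the LYPLA2 gel band measured as band density; 0% = DMSO only control band and 100% = blank gel background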
# * = called active by the depositor; / = no result given. Hits are enriched below; roughly 0.99% of the tested compounds scored in any of these assays.
SMILES,LYPLA2 inh,LYPLA1 inh,RBBP9 inhibitor,PME-1 inh,Fam108B inh,LYPLA2 conf,others
N#Cc1cc(C#N)c(SCC(=O)N2CC(=O)Nc3ccccc32)nc1N,-5,-5,/,16,/,/,
O=C1Nc2ccccc2C1=Nc1cccc([N+](=O)[O-])c1,8,2,/,0,-3,/,
COc1ccccc1NC(=O)Cn1cnc2sc(C(=O)NCc3ccco3)c(C)c2c1=O,64*,0,-5,-2,-1,57*,LYPLA2 ABPP=49
COc1ccc(C(=O)OCC(=O)c2c(N)n(C)c(=O)n(C)c2=O)cc1OC,3,1,2,-8,-1,/,
CC[n+]1c(/C=C/N(C)c2ccccc2)oc2ccc(Cl)cc21,1,-1,-4,-2,-1,/,
O=C(O)c1sc2cc(C(F)(F)F)cnc2c1-c1ccccc1,0,-3,-13,-5,-1,/,
Cc1ccc(OCCOC(=O)c2cc(S(=O)(=O)N3CCCCC3)ccc2N2CCOCC2)cc1,29*,-1,/,8,/,31*,
Nc1ccc(O)c([N+](=O)[O-])c1,3,3,/,-6,/,/,
Cc1cccc(Oc2cc(NC(=O)Cn3cnc([N+](=O)[O-])n3)cc([N+](=O)[O-])c2)c1,42*,-14,-9,5,-4,24,
O=C(CSc1ccccn1)N1CCN(c2ncc(C(F)(F)F)cc2Cl)CC1,-8,5,0,-3,-2,/,
COc1cccc(-c2cc(C(=O)Nc3c(C)nn(Cc4ccccc4)c3C)no2)c1,56*,8,-7,2,1,45*,
COc1ccc(N2CCN(C(=O)c3ccc(N4C(=O)NC5CC4(C)Oc4ccccc45)cc3)CC2)cc1 (stereo not drawn),34*,0,-5,-2,1,39*,
O=C(NC1CCc2ccccc21)c1cc(COc2cncc(Cl)c2)on1 (stereo not drawn),43*,4,/,3,1,33*,
C=CCn1c(SCC(=O)N2CCc3ccccc3C2)nnc1-c1ccncc1,-7,-4,-4,-2,-2,/,
COc1ccc(-n2c(Cc3cccn3C)nnc2SCC(=O)Nc2ccccc2)cc1,-6,-5,-4,-2,-7,/,
CC(=O)c1ccc(N2CCN(c3ccnc4cc(Cl)ccc34)CC2)cc1,36*,5,/,-2,0,27*,
Cc1ccc(N/C=C(\C#N)c2ccc(OCCCF)cc2)cc1,65*,-2,0,13,0,75*,LYPLA2 ABPP=52*
COc1ccc(CCn2c(C)cc(C(=O)COC(=O)c3cnccn3)c2C)cc1,43*,2,/,5,3,41*,
COc1ccc(N2CCN(C(=O)c3ccc(N(C)S(=O)(=O)c4ccc(OC)cc4)cc3)CC2)cc1,54*,3,3,-1,2,58*,LYPLA2 ABPP=36
COc1cc(/C=C2\SC(=O)N(CC(=O)Nc3cccc(C)c3)C2=O)ccc1OC(C)C(=O)O (stereo not drawn),74*,-3,/,-3,-5,74*,LYPLA2 ABPP=80*
O=C(c1ccccn1)N1CCN(c2ccc(C(F)(F)F)cn2)CC1,3,0,8,-3,3,/,
O=C(Nc1ccc(N2CCN(C(=O)c3ccco3)CC2)cc1)c1cc(Br)ccc1Cl,44*,7,/,11,/,49*,
CC1(C)Cc2c(sc3nnn(CC(=O)Nc4ccccc4)c(=O)c23)CO1,28*,-1,-1,0,-1,36*,
COc1ccc(CCNCc2ccc(OCc3ccccc3)cc2)cc1,32*,1,/,-1,-4,30*,
CC1CCCCC12NC(=O)N(CC(=O)NCCc1ccc(F)cc1)C2=O (stereo not drawn),2,0,/,9,/,/,
Cc1cc2c(cc1S(=O)(=O)N1CCN(c3cccc(C)c3C)CC1)OCC(=O)N2,-3,-5,/,5,2,/,
